In ChEMBL document CHEMBL2046289, “Novel 2-(2-(benzylthio)-1H-benzo[d]imidazol-1-yl)acetic acids: discovery and hit-to-lead evolution of a selective CRTh2 receptor antagonist chemotype” (Bioorg Med Chem Lett, 2012):
Values after ≈ are worked out from the molar mass of the structure shown.

Legend:
[1] = molecular target: T1, Prostaglandin D2 receptor 2 (Homo sapiens, UniProt Q9Y5Y4); assay: Displacement of [3H]-PGD2 from human CRTh2 receptor expressed in HEK293 cells; type: cell-based
T1 sequence (Q9Y5Y4 whole entry): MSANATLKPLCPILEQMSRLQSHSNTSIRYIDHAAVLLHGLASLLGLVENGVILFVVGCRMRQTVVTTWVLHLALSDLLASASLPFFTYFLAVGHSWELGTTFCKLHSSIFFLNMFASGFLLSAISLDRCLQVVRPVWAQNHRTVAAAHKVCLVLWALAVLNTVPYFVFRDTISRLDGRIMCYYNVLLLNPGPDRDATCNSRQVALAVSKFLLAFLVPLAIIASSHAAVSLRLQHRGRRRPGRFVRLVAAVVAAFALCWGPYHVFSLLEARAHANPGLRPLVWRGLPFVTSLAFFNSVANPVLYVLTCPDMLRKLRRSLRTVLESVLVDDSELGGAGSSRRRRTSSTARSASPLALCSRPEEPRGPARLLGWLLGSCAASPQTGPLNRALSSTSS

[2] = molecular target: T1, Prostaglandin D2 receptor 2; assay: Antagonist activity at human CRTh2 receptor expressed in HEK293 cells assessed as inhibition of PGD2-induced calcium flux by FLIPR assay; type: functional, cell-based
[3] = Volume of distribution at steady state in Wistar rat at 1 mg/kg, iv and 10 mg/kg, po; type: ADME, organism-based; settings: in vivo, read-out: Vdss
Outline: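 Male Wistar rats, 3 animals per experiment; intravenous dose 1 mg/kg and oral dose 10 mg/kg, each given as a solution.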

[4] = molecular target: T1, Prostaglandin D2 receptor 2; assay: Displacement of [3H]-PGD2 from human CRTh2 receptor expressed in HEK293 cells in presence of 0.5% human serum albumin; type: cell-based
[5] = molecular target: T2, Prostaglandin D2 receptor (Homo sapiens, UniProt Q13258); assay: Displacement of [3H]-PGD2 from human DP1 receptor expressed in CHO cells; type: cell-based
T2 sequence (Q13258 whole entry): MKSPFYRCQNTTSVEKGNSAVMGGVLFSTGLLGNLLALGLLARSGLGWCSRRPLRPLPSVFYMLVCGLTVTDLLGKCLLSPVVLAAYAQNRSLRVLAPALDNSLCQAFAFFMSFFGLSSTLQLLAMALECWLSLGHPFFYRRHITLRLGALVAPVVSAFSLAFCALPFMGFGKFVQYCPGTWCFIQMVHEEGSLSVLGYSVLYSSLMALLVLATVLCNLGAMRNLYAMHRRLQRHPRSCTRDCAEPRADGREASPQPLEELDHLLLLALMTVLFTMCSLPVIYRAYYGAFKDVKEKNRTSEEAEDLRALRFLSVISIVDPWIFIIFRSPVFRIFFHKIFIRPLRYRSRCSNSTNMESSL

[6] = Lipophilicity, log D of the compound at pH 7.4; type: physicochemical; settings: buffer
[7] = Solubility of the compound in 0.1 M HCl; type: physicochemical; settings: buffer
[8] = Solubility of the compound in phosphate buffer at pH 7; type: physicochemical
[9] = Solubility of the compound in Tris buffer at pH 9; type: physicochemical
[10] = Stability of the compound in simulated gastric fluid assessed as compound remaining after 1 hr; type: physicochemical; settings: read-out: Stability
Outline: (§1)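 Compound incubated in simulated gastric fluid for 1 h or simulated intestinal fluid for 4 h; unchanged parent recovered quantified by LC-MS, expressed as % parent remaining.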

[11] = Stability of the compound in simulated intestinal fluid assessed as compound remaining after 4 hrs; type: physicochemical; settings: read-out: Stability; outline: as §1
[12] = Metabolic stability of the compound in human plasma assessed as compound remaining after 4 hrs; type: ADME, cell-free; settings: read-out: Stability
[13] = Intrinsic clearance in rat liver microsomes assessed per mg protein; type: ADME, Microsome; settings: read-out: CLH
[14] = Intrinsic clearance in human liver microsomes assessed per mg protein; type: ADME, Microsome; settings: read-out: CLH
[15] = Intrinsic clearance in rat hepatocytes assessed per 10^6 cells; type: ADME, cell-based, Hepatocyte; settings: read-out: CLH
Cytochrome P450 2D6 = Cytochrome P450 2D6 (Homo sapiens, UniProt P10635); assay: Inhibition of CYP2D6; type: ADME
Chain of Cytochrome P450 2D6 (P10635 whole entry): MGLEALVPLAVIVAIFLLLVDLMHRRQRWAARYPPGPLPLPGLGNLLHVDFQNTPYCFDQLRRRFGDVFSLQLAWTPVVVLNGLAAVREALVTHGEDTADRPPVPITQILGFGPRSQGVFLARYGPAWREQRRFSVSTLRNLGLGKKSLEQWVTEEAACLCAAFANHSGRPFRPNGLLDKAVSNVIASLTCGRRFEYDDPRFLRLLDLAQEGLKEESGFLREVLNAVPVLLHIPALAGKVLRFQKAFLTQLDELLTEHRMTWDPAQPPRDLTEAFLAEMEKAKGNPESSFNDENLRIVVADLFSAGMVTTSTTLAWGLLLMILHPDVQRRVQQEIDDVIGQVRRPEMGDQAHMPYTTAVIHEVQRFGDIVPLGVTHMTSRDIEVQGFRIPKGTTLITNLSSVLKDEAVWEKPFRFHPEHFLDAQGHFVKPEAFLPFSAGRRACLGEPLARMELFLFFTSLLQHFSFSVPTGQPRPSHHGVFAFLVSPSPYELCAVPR

Cytochrome P450 3A4 [16] = molecular target: T3, Cytochrome P450 3A4 (Homo sapiens, UniProt P08684); assay: Inhibition of CYP3A4 using midazolam as substrate; type: ADME
T3 sequence (P08684 whole entry): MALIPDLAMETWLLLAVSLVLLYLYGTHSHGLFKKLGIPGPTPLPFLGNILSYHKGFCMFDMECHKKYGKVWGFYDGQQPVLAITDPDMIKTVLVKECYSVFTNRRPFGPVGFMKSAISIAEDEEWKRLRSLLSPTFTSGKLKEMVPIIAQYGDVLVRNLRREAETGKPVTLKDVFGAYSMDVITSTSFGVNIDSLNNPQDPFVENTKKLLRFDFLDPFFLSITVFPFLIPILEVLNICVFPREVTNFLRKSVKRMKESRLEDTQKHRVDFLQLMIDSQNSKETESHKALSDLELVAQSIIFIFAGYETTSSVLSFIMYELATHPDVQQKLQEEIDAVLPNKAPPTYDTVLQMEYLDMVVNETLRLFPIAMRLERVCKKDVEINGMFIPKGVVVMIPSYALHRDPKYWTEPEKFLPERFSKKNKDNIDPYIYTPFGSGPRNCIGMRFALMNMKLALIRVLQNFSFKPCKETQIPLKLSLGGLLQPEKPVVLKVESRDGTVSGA

Cytochrome P450 3A4 [17] = molecular target: T3, Cytochrome P450 3A4; assay: Inhibition of CYP3A4 using testosterone as substrate; type: ADME
Cytochrome P450 2C9 = Cytochrome P450 2C9 (Homo sapiens, UniProt P11712); assay: Inhibition of CYP2C9; type: ADME
Chain of Cytochrome P450 2C9 (P11712 whole entry): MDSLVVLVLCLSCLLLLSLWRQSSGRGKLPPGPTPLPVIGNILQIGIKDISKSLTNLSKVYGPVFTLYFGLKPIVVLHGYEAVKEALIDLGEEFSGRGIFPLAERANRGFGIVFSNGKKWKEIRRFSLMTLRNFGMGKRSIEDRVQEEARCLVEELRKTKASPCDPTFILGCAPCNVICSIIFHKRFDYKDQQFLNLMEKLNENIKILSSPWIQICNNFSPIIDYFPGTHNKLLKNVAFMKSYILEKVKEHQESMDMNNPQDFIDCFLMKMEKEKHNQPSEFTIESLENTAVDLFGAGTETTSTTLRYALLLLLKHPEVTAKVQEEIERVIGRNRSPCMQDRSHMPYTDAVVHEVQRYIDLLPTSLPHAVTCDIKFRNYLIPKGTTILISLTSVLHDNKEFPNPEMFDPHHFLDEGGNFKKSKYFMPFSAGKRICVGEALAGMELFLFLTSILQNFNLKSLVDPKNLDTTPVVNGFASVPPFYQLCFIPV

Row | SMILES | IC50 [1] [nM] | other results
1 | CCOC(=O)CCCSc1nc2ccccc2n1CC(=O)O | 4410 | 
2 | Cc1ccccc1CSc1nc2ccccc2n1CC(=O)O | 810 | 
3 | O=C(O)Cn1c(SCCOc2ccc3ccccc3c2)nc2ccccc21 | 2500 | 
4 | COc1cccc(CSc2nc3ccccc3n2CC(=O)O)c1 | 72 | 
5 | COc1ccccc1CSc1nc2ccccc2n1CC(=O)O | 1100 | 
6 | O=C(O)Cn1c(SCCCCOc2ccccc2)nc2ccccc21 | 1400 | 
7 | CCOC(=O)CCCCSc1nc2ccccc2n1CC(=O)O | 2360 | 
8 | CCNC(=O)CCCCSc1nc2ccccc2n1CC(=O)O | > 10000 | 
9 | Cc1cccc(CSc2nc3ccccc3n2CC(=O)O)c1 | 105 | 
10 | O=C(O)Cn1c(SCCc2ccccc2)nc2ccccc21 | 881 | 
11 | COC(=O)c1cccc(CSc2nc3ccccc3n2CC(=O)O)c1 | 450 | 
12 | COc1ccc(C(C)O)cc1CSc1nc2ccccc2n1CC(=O)O (racemic) | 2200 | 
13 | CC(=O)Oc1ccccc1C(=O)O [ASPIRIN] |  | Vd [3]: 1 L/kg
14 | CCCCSc1nc2ccccc2n1CC(=O)O | 2370 | 
15 | O=C(O)Cn1c(SCCOc2ccccc2)nc2ccccc21 | 590 | 
16 | COC(=O)c1cc(Br)cc(CSc2nc3ccccc3n2CC(=O)O)c1 | 330 | 
17 | O=C(O)Cn1c(SCc2ccccc2)nc2ccccc21 | 388 | 
18 | CCCCCSc1nc2ccccc2n1CC(=O)O | 1240 | 
19 | COC(=O)c1ccc(Br)c(CSc2nc3ccccc3n2CC(=O)O)c1 | 45 | 
20 | O=C(O)Cn1c(SCCCNc2ccccc2)nc2ccccc21 | 2690 | 
21 | COC(=O)c1ccccc1CSc1nc2ccccc2n1CC(=O)O | 520 | 
22 | O=C(O)Cn1c(SCc2ccccc2Br)nc2ccccc21 | 580 | 
23 | CCOC(=O)CCCCCSc1nc2ccccc2n1CC(=O)O | 1010 | 

Row | SMILES | IC50 [1] [nM] | other results
24 | O=C(O)Cn1c(SCCOc2cccc3ccccc23)nc2ccccc21 | 2000 | 
25 | COC(=O)c1cc(CSc2nc3ccccc3n2CC(=O)O)ccc1Br | 980 | 
26 | COc1ccc(CSc2nc3ccccc3n2CC(=O)O)cc1 | 210 | 
27 | O=C(O)Cn1c(SCCCc2ccccc2)nc2ccccc21 | 475 | 
28 | COC(=O)c1ccc(CSc2nc3ccccc3n2CC(=O)O)cc1 | 10600 | 
29 | O=C(O)Cn1c(SCc2cccc(Cl)c2)nc2ccccc21 | 186 | 
30 | O=C(O)Cn1c(SCc2cc(Cl)ccc2Cl)nc2ccccc21 | 470 | 
31 | O=C(O)Cn1c(SCc2ccc(Cl)c(Cl)c2)nc2ccccc21 | 380 | 
32 | O=C(O)Cn1c(SCCOc2ccc(Cl)cc2)nc2ccccc21 | 1500 | IC50 [2]: 6600 nM
33 | Cc1ccc(CSc2nc3ccccc3n2CC(=O)O)cc1 | 220 | 
34 | O=C(O)Cn1c(SCc2ccc(Br)cc2)nc2ccccc21 | 220 | 
35 | O=C(O)Cn1c(SCc2ccccc2Cl)nc2ccccc21 | 370 | 
36 | CC(=O)CC(c1ccccc1)c1c(O)c2ccccc2oc1=O (configuration not stated) [WARFARIN] |  | Vd [3]: 1 L/kg
37 | O=C(O)Cn1c(SCc2ccc(Cl)cc2)nc2ccccc21 | 160 | 
38 | O=C(O)Cn1c(SCCNc2ccccc2)nc2ccccc21 | 7690 | 
39 | CCOC(=O)CCSc1nc2ccccc2n1CC(=O)O | 11400 | 
40 | COC(=O)c1cccc(CSc2nc3ccccc3n2CC(=O)O)c1Br | 2900 | 
41 | O=C(O)Cn1c(SCCCOc2ccccc2)nc2ccccc21 | 786 | 
42 | COc1ccc(OC)c(CSc2nc3ccccc3n2CC(=O)O)c1 | 1600 | 
43 | CC(=O)c1cccc(CSc2nc3ccccc3n2CC(=O)O)c1 | 230 | 
44 | CCCCCCSc1nc2ccccc2n1CC(=O)O | 1360 | 
45 | O=C(O)Cn1c(SCc2cccc(Br)c2)nc2ccccc21 | 370 | 

Continued, in another order:

Row | IC50 [1] [nM] | SMILES | other results
46 | 59 | COc1ccc(C(=O)NCc2ccccc2)cc1CSc1nc2cc(F)ccc2n1CC(=O)O | IC50 [2]: 94 nM
47 | 29 | COC(=O)c1ccc(OC)c(CSc2nc3ccccc3n2CC(=O)O)c1 | 
48 | 41 | COc1ccc(C(C)=O)cc1CSc1nc2cc(S(C)(=O)=O)ccc2n1CC(=O)O | IC50 [2]: 50 nM
49 | 5 | COc1ccc(C(C)=O)cc1CSc1nc2c(F)cccc2n1CC(=O)O | IC50 [2]: 10 nM
50 | 150 | COc1ccc(C(=O)OC(C)C)cc1CSc1nc2ccccc2n1CC(=O)O | 
51 | 1200 | COc1ccc(C)cc1CSc1nc2ccccc2n1CC(=O)O | 
52 | 4 | COc1ccc(C(C)=O)cc1CSc1nc2cc(C=O)ccc2n1CC(=O)O | IC50 [2]: 9 nM
53 | 16 | CCNC(=O)c1ccc(OC)c(CSc2nc3cc(F)ccc3n2CC(=O)O)c1 | IC50 [2]: 15 nM
54 | 5 | CCCOc1ccc(C(C)=O)cc1CSc1nc2cc(F)ccc2n1CC(=O)O | IC50 [2]: 9 nM
55 | 16 | CCCCNC(=O)c1ccc(OC)c(CSc2nc3cc(F)ccc3n2CC(=O)O)c1 | IC50 [2]: 15 nM; IC50 [4]: 81 nM; IC50 [5]: > 10000 nM; logD [6]: 0.1; solubility [7]: 670 µg/mL (≈ 1500 µM); solubility [8]: 719 µg/mL (≈ 1610 µM); solubility [9]: > 750 µg/mL; remaining at 1 h [10]: 94%; remaining at 4 h [11]: 78%; remaining at 4 h [12]: 100%; microsomal CLint [13]: 60 µL/min/mg; microsomal CLint [14]: 7 µL/min/mg; hepatocyte CLint [15]: 6 µL/min/1e6 cells; IC50 (Cytochrome P450 2D6): > 50000 nM; IC50 (Cytochrome P450 3A4 [16]): 4000 nM; IC50 (Cytochrome P450 3A4 [17]): 7000 nM; IC50 (Cytochrome P450 2C9): 6000 nM
56 | 3 | COc1ccc(C(=O)N2CCc3ccccc32)cc1CSc1nc2cc(F)ccc2n1CC(=O)O | IC50 [4]: 8 nM; IC50 [5]: > 10000 nM; logD [6]: 0.3; solubility [7]: 158 µg/mL (≈ 321 µM); solubility [8]: 812 µg/mL (≈ 1650 µM); solubility [9]: 789 µg/mL (≈ 1610 µM); remaining at 1 h [10]: 100%; remaining at 4 h [11]: 100%; remaining at 4 h [12]: 93%; microsomal CLint [13]: 91 µL/min/mg; microsomal CLint [14]: 2 µL/min/mg; hepatocyte CLint [15]: 12 µL/min/1e6 cells; IC50 (Cytochrome P450 2D6): > 50000 nM; IC50 (Cytochrome P450 3A4 [16]): 5000 nM; IC50 (Cytochrome P450 3A4 [17]): 13000 nM; IC50 (Cytochrome P450 2C9): 28000 nM
57 | 9 | CCCCOc1ccc(C(C)=O)cc1CSc1nc2cc(F)ccc2n1CC(=O)O | IC50 [2]: 12 nM
58 | 33 | COc1ccc(C(C)=O)cc1CSc1nc2cc(C(C)=O)ccc2n1CC(=O)O | IC50 [2]: 63 nM
59 | 495 | CCN(Cc1ccccc1)C(=O)c1ccc(OC)c(CSc2nc3cc(F)ccc3n2CC(=O)O)c1 | IC50 [2]: 725 nM
60 | 45 | COc1ccc(C(C)=O)cc1CSc1nc2ccc(F)cc2n1CC(=O)O | IC50 [2]: 89 nM
61 | 1.7 | COc1ccc(C(=O)c2ccccc2)cc1CSc1nc2cc(F)ccc2n1CC(=O)O | IC50 [2]: 4 nM
62 | 740 | COc1ccc(Cl)cc1CSc1nc2ccccc2n1CC(=O)O | 
63 | 72 | CCN(CC)C(=O)c1ccc(OC)c(CSc2nc3cc(F)ccc3n2CC(=O)O)c1 | IC50 [2]: 130 nM
64 | 2 | COc1ccc(C(C)=O)cc1CSc1nc2cc([N+](=O)[O-])ccc2n1CC(=O)O | IC50 [2]: 3 nM
65 | 4 | CCOc1ccc(C(C)=O)cc1CSc1nc2cc(F)ccc2n1CC(=O)O | IC50 [2]: 5 nM
66 | 107 | COc1ccc(C(=O)N2CCOCC2)cc1CSc1nc2cc(F)ccc2n1CC(=O)O | IC50 [2]: 91 nM
67 | 3 | COc1ccc(C(C)=O)cc1CSc1nc2cc(C(F)(F)F)ccc2n1CC(=O)O | IC50 [2]: 5 nM
